Legend:
Homo sapiens [1] = assay: Toxicity in healthy human assessed as occurrence of palpitations at 1 mg, po administered as single dose relative to control; type: organism-based; details: in vivo
[2] = Apparent oral clearance in healthy human at 50 mg, po administered as single dose; type: ADME, organism-based; details: in vivo
Summary of the method: (§1)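 Healthy male volunteers, six active plus two placebo per dose group, single oral dose in PEG solution with 200 ml water after overnight fast; breakfast 60 to 90 min post-dose. EDTA plasma sampled predose to 144 h. Assayed by validated LC-MS/MS after protein precipitation. Noncompartmental analysis, AUC by linear up/log down trapezoidal rule; Vss = CL/F·(MRTp.o. − 1/Ka).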

[3] = Renal clearance in healthy human at 50 mg, po administered as single dose coadministered with 100 mg of ritonavir by high-pressure liquid chromatography-tandem mass spectrometry/mass spectrometry method; type: ADME, organism-based, Kidney; details: in vivo, read-out: CL_renal (converted)
[4] = AUC (0 to last) in healthy human at 12.5 mg, po administered as single dose coadministered with 100 mg of ritonavir; type: ADME, organism-based; set-up: dose 12.5 mg, time 0 - last, route oral; details: plasma
Summary of the method: (§2)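 Healthy male volunteers, fasted. Ritonavir 100 mg given 10 h before and again together with single oral BILR 355 in PEG solution. EDTA plasma sampled predose to 144 h. LC-MS/MS assay after protein precipitation. Noncompartmental analysis, AUC by linear up/log down trapezoidal rule; Vss = CL/F·(MRTp.o. − 1/Ka).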

[5] = Apparent oral clearance in healthy human at 100 mg, po administered as single dose; type: ADME, organism-based; details: in vivo; summary of the method: as §1
Homo sapiens [6] = assay: Toxicity in healthy human assessed as occurrence of nausea at 100 mg, po administered as single dose relative to control; type: organism-based; details: in vivo
Homo sapiens [7] = assay: Toxicity in healthy human assessed as occurrence of constipation at 1 mg, po administered as single dose relative to control; type: organism-based; details: in vivo
[8] = AUC (0 to infinity) in healthy human at 87.5 mg, po administered as single dose coadministered with 100 mg of ritonavir; type: ADME, organism-based; set-up: dose 87.5 mg, time infinity, route oral; details: plasma; summary of the method: as §2
Homo sapiens [9] = assay: Toxicity in healthy human assessed as occurrence of migraine at 5 mg, po administered as single dose relative to control; type: organism-based; details: in vivo
Homo sapiens [10] = assay: Toxicity in healthy human assessed as occurrence of flatulence at 1 mg, po administered as single dose relative to control; type: organism-based; details: in vivo
Homo sapiens [11] = assay: Ratio of AUC (0 to infinity) in human at 25 mg, po in presence of 100 mg of ritonavir to AUC (0 to infinity) in human at 25 mg, po; type: ADME, organism-based; details: in vivo
Homo sapiens [12] = assay: Toxicity in healthy human assessed as occurrence of fatigue at 75 mg, po administered as single dose coadministered with 100 mg of ritonavir; type: organism-based; details: in vivo
[13] = Apparent volume of distribution at steady state in healthy human at 5 mg, po administered as single dose; type: ADME, organism-based; details: in vivo, read-out: Vss/F
Summary of the method: (§3)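 Single fasting oral dose of BILR 355 in PEG solution with 200 ml tap water, given to healthy males. Standard breakfast came 60-90 min after the dose. EDTA plasma was sampled predose to 144 h, stored below −18°C and assayed by LC-MS/MS after protein precipitation. Noncompartmental analysis gave Vz/F. Vss/F = CL/F·(MRTp.o. − 1/Ka), with Ka from compartmental modelling.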

[14] = Half life in healthy human at 5 mg, po administered as single dose coadministered with 100 mg of ritonavir; type: ADME, organism-based; details: in vivo
[15] = AUC (0 to infinity) in healthy human at 12.5 mg, po administered as single dose; type: ADME, organism-based; set-up: dose 12.5 mg, route oral, time infinity; details: plasma; summary of the method: as §1
[16] = AUC (0 to infinity) in healthy human at 5 mg, po administered as single dose; type: ADME, organism-based; set-up: dose 5 mg, route oral, time infinity; details: plasma; summary of the method: as §1
Homo sapiens [17] = assay: Toxicity in healthy human assessed as occurrence of diarrhea at 5 mg, po administered as single dose coadministered with 100 mg of ritonavir; type: organism-based; details: in vivo
[18] = Apparent volume of distribution in terminal phase in healthy human at 50 mg, po administered as single dose; type: ADME, organism-based; details: in vivo, read-out: Vz/F; summary of the method: as §3
[19] = Drug excretion in healthy human urine assessed as unchanged drug at 25 mg, po administered as single dose coadministered with 100 mg of ritonavir by high-pressure liquid chromatography-tandem mass spectrometry/mass spectrometry method; type: ADME, organism-based; details: read-out: Drug uptake
Summary of the method: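 Ritonavir 100 mg was given 10 h before and with one oral dose of BILR 355 in PEG solution. Urine was collected by weight as predose blank, then 0-6, 6-24 and 24-72 h, stored at −20°C and assayed by LC-MS/MS. fe = unchanged drug excreted (Ae) as a percentage of dose. Line 50: high-fat breakfast 30 min before dosing.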

Homo sapiens [20] = assay: AUC (0 to infinity) in healthy human at 75 mg, po administered as single dose; type: ADME, organism-based, Plasma; set-up: dose 75 mg, route oral, time infinity; details: in vivo; summary of the method: as §1
Homo sapiens [21] = assay: Toxicity in healthy human assessed as occurrence of constipation at 25 mg, po administered as single dose relative to control; type: organism-based; details: in vivo
[22] = Cmax in healthy human at 87.5 mg, po administered as single dose coadministered with 100 mg of ritonavir by high-pressure liquid chromatography-tandem mass spectrometry/mass spectrometry method; type: ADME, organism-based; set-up: dose 87.5 mg, route oral; details: in vivo
Summary of the method: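 Healthy male volunteers, fasted overnight, got one oral dose of BILR 355 in PEG solution with 200 ml water. Ritonavir 100 mg was given 10 h before and again with the dose. Plasma was sampled (EDTA) from predose to 144 h and assayed by validated LC-MS/MS. Cmax and Vz/F came from noncompartmental analysis. Vss/F = CL/F·(MRTp.o. − 1/Ka), with Ka from compartmental modelling.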

[23] = Apparent oral clearance in healthy human at 5 mg, po administered as single dose coadministered with 100 mg of ritonavir; type: ADME, organism-based; details: in vivo; summary of the method: as §2
[24] = Apparent volume of distribution in terminal phase in healthy human at 25 mg, po administered as single dose; type: ADME, organism-based; details: in vivo, read-out: Vz/F; summary of the method: as §3
Homo sapiens [25] = assay: Toxicity in healthy human assessed as occurrence of frequent bowel movements at 75 mg, po administered as single dose relative to control; type: organism-based; details: in vivo
Homo sapiens [26] = assay: Toxicity in healthy human assessed as occurrence of neurological eyelid disorder at 25 mg, po administered as single dose relative to control; type: organism-based; details: in vivo
[27] = Half life in healthy human at 75 mg, po administered as single dose coadministered with 100 mg of ritonavir; type: ADME, organism-based; details: in vivo
[28] = Drug excretion in healthy human urine assessed as unchanged drug at 25 mg, po administered as single dose by high-pressure liquid chromatography-tandem mass spectrometry/mass spectrometry method; type: ADME, organism-based; details: read-out: Drug uptake
Summary of the method: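 Urine was collected by weight after one oral dose of BILR 355 in PEG solution in fasted healthy males. Intervals were predose blank, 0-6, 6-24 and 24-72 h, with the bladder voided before each. Aliquots were stored at −20°C and assayed by LC-MS/MS. fe = amount of unchanged drug excreted (Ae) as a percentage of the administered dose.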

[29] = Half life in high fat fed healthy human at 50 mg, po administered as single dose coadministered with 100 mg of ritonavir; type: ADME, organism-based; details: in vivo
Homo sapiens [30] = assay: Toxicity in healthy human assessed as occurrence of abdominal pain at 1 mg, po administered as single dose relative to control; type: organism-based, Abdomen; details: in vivo
[31] = Apparent volume of distribution in terminal phase in healthy human at 75 mg, po administered as single dose; type: ADME, organism-based; details: in vivo, read-out: Vz/F; summary of the method: as §3
Homo sapiens [32] = assay: Toxicity in healthy human assessed as occurrence of headache at 100 mg, po administered as single dose relative to control; type: organism-based; details: in vivo

CL/F [2]: 2150 mL/min | CL renal [3]: 4.87 mL/min | AUC(0-t) [4]: 1680 ng·h/mL | CL/F [5]: 1320 mL/min | AUC(0-inf) [8]: 11800 ng·h/mL | Ratio (Homo sapiens [11]): 31.1 | Vd/F [13]: 1020 L | half-life [14]: 14.7 h | AUC(0-inf) [15]: 71.8 ng·h/mL | AUC(0-inf) [16]: 36.3 ng·h/mL | Vd/F [18]: 460 L | dose excreted [19]: 6.62% | AUC (Homo sapiens [20]): 779 ng·h/mL | Cmax [22]: 838 ng/mL | CL/F [23]: 122 mL/min | Vd/F [24]: 1040 L | half-life [27]: 11.9 h | dose excreted [28]: 0.405% | half-life [29]: 11 h | Vd/F [31]: 832 L
SMILES: CCN1c2ncc(CCOc3cc[n+]([O-])c4ccccc34)cc2C(=O)N(C)c2cccnc21 [BILR 355]
Activity (Homo sapiens [1]): 0% | Activity (Homo sapiens [6]): 0% | Activity (Homo sapiens [7]): 0% | Activity (Homo sapiens [9]): 0% | Activity (Homo sapiens [10]): 0% | Activity (Homo sapiens [12]): 0% | Activity (Homo sapiens [17]): 0% | Activity (Homo sapiens [21]): 16.7% | Activity (Homo sapiens [25]): 16.7% | Activity (Homo sapiens [26]): 0% | Activity (Homo sapiens [30]): 0% | Activity (Homo sapiens [32]): 0%

Source: ChEMBL document CHEMBL1629563, “Pharmacokinetic and safety evaluation of BILR 355, a second-generation nonnucleoside reverse transcriptase inhibitor, in healthy volunteers” (Antimicrob Agents Chemother, 2008)
